# TCR CD3 inh: inhibitors of human TCR-CD3 interaction, primary screen, biochemical, fluorescence, TAMRA-labeled TCR probe. T-cell receptor (TCR). inhibition, % at 9.4 µM. hit rate 0.37% among 360,000. AID 651800, 2012; in the data active = inhibition above about 19%;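 also: recombinant mutant TCR 2C K166C tagged with TAMRA read by polarization; 0% = receptor in buffer alone and 100% = receptor with positive control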
# rCAG RNA binder: binders of r(CAG) RNA repeats, primary screen, biochemical, fluorescence; r(CAG) RNA repeat, TO-PRO-1 dye displacement fluorescence; inhibition, % at 3 µM; hit rate 1.3% among 370,000;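 active = inhibition above the plate cutoff, the mean of all test compounds on that plate plus 3 SD, cut at about 35% in these data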;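 also: 0% = DMSO alone and 100% = 100 µM mitoxantrone as full dye displacement; higher means more dye released from RNA so lower well fluorescence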
# HTRA1 inhibitor: HTRA1 serine protease inhibitors, primary screen, biochemical, fluorescence polarization, HTS; hit rate 0.5% among 340,000; recombinant HTRA1, FP-rhodamine activity-based probe; Q92743; inhibition, % at 5.96 µM; AID 504803, 2011; in the data active = inhibition above about 36%;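 also: 0% = enzyme with DMSO and 100% = wells lacking enzyme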
# ABHD4 inh: ABHD4 inhibitors, primary screen, biochemical, fluorescence polarization, mouse. hit rate 0.54% among 370,000. (Lyso)-N-acylphosphatidylethanolamine lipase (Mus musculus), Q8VD66. inhibition, % at 8.92 µM. purified mABHD4, FP-Rh probe fluorescence polarization;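 active = inhibition exceeding the mean over every tested compound plus 3 SD, cut at about 30% in these data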;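 also: 0% = plate median of compound wells and 100% = S159A mutant with DMSO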
#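 Assay system: Wild-type mouse ABHD4 protein | Medium: HEPES pH 7.0 buffer, 150 mM NaCl, 0.01% Pluronic F-127 | Incubation: Enzyme–compound pre-incubation 45 min, then probe 60 min, both 25 °C | Technique: Fluorescence polarization with parallel and perpendicular emission, 525/598 nm | Evaluation: % inhibition of FP-Rh probe binding versus controls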
# SIAE primary: human SIAE inhibitors, primary screen, biochemical, fluorescence polarization, FP-Rh probe, 1536-well HTS | hit rate 0.69% among 370,000 | Sialate O-acetylesterase (Homo sapiens), Q9HAT2 | SIAE FP-Rh probe binding | inhibition, % at 9.66 µM | AID 1053197, 2014;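 active = inhibition above a cutoff: mean of compounds within the control limits plus 3 SD of those, cut at about 17% in these data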;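 also: 0% = plate median of compound wells and 100% = probe without SIAE protein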
# Target sequence (Q9HAT2 whole entry, looked up): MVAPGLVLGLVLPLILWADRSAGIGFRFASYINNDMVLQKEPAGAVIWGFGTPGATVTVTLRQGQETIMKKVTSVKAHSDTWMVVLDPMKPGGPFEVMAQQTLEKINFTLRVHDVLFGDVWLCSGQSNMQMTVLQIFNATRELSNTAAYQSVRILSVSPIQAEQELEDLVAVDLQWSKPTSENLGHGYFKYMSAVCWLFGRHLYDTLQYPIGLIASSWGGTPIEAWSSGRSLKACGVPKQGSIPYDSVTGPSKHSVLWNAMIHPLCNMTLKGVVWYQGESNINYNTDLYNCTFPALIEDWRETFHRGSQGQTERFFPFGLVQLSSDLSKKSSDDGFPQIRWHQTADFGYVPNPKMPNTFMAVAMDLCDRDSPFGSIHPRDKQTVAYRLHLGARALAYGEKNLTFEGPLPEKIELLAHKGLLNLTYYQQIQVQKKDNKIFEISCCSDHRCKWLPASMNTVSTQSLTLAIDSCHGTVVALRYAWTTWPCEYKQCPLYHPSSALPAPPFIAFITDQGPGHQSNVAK
# rCAG binder conf: small molecules binding CAG repeat RNA – biochemical, fluorescence, confirmation; shares compounds with rCAG RNA binder; r(CAG) RNA repeat, TO-PRO-1 dye displacement fluorescence; inhibition, % at 3 µM; hit rate 70% among 4,300; AID 652065, 2013;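 active = inhibition above a per-plate cutoff, the mean inhibition of sample wells plus 3 SD, cut at about 35% in these data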;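 also: loss of TO-PRO-1 fluorescence as compound displaces dye from 1x1 AA loop RNA; 0% = DMSO only wells and 100% = 100 µM mitoxantrone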
# DNA CAG counter: displacement of TO-PRO-1 from CAG DNA duplex, counter-screen for rCAG RNA repeat binder project, biochemical, fluorescence, TO-PRO-1 dye, d(CAG) DNA oligo. shares compounds with rCAG RNA binder. AID 652068, 2013. hit rate 94% among 4,300. d(CAG) DNA oligo TO-PRO-1 dye displacement. inhibition, % at 3 µM;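 active = inhibition above its plate's cutoff, the mean test-well inhibition plus 3 SD, cut at about 4.8% in these data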;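 also: 0% = DNA dye mix with DMSO and 100% = 100 µM mitoxantrone; hits displace the dye from DNA and so lower well fluorescence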
# * hit, by the source's call; . = no result shown. The list is not random: actives were taken first. Their share in the collection is about 2.5%.
SMILES,TCR CD3 inh,rCAG RNA binder,HTRA1 inhibitor,ABHD4 inh,SIAE primary,rCAG binder conf,DNA CAG counter
COc1ccc(S(=O)(=O)N2CCCCC2c2cc(C(=O)NCc3cccnc3)no2)cc1 (centres undefined),3,1,.,-1,-2,.,.
CC(=O)Nc1ccc(N=Cc2c(O)c(C(=O)Nc3ccccc3)cc3ccccc23)cc1,2,13,.,-6,7,.,.
CCCCCCCCCC(=O)N1c2ccccc2NC(=O)C1CC(=O)Nc1ccc(C(=O)O)cc1 (centres undefined),7,74*,-22,-57,-1,70*,30*
O=C(c1ccc(Cl)cc1)N1CCn2c1nc1ccccc12,6,-2,-4,4,7,.,.
Cc1ccc(S(=O)(=O)/N=C2/NC(=O)/C(=C\c3ccccc3)S2)cc1,5,83*,-47,-47,-20,76*,36*
COc1cccc(/C=N/Nc2snc(SC)c2C#N)c1,-7,47*,-4,15,12,36*,15*
CCOc1cc(/C=C2\SC(=S)N(N3CCOCC3)C2=O)ccc1O,1,-1,8,-2,.,.,.
Cc1c(N=Nc2ccc(O)cc2)c(=O)n(-c2ccccc2)n1C,6,1,-1,-4,1,.,.
O=C(O)c1ccc(OS(=O)(=O)c2cccc(C(F)(F)F)c2)cc1,-10,4,-5,-4,0,.,.
O=[N+]([O-])c1ccc(N/N=C/c2c[nH]c3ccccc23)cc1,-17,56*,31,10,8,26,20*
Nc1[nH]c(C(=O)c2ccccc2)c(-c2ccc([N+](=O)[O-])cc2)c1C(=O)NCCc1c[nH]c2ccccc12,-6,12,.,9,4,.,.
COc1ccc(OC)c(/C=C2\SC(=S)N(Cc3cccnc3)C2=O)c1,0,-4,-6,6,1,.,.
O=C(COC(=O)c1cc(S(=O)(=O)N2CCOCC2)ccc1F)c1ccccc1,0,2,6,0,1,.,.
COc1ccc(Cl)cc1Nc1nc(-c2sc(NC(=O)C(C)(C)C)nc2C)cs1,-1,34,-1,16,2,.,.
Cc1cc(OC(=O)c2ccco2)c2c(C)cc(=O)oc2c1,1,3,8,-8,-1,.,.
CCOC(=O)c1ccc(-c2cccc(C(F)(F)F)c2)nc1C,2,2,-6,2,-3,.,.
CC(C)(C)c1ccc(CC(=O)N2CCC2(C)C(=O)NS(=O)(=O)Cc2ccccc2)cc1 (centres undefined),10,41*,.,-1,-5,36*,9.3*
CCCCCc1c2c(cc(O)c1C(=O)O)OC(=O)c1cc(C(=O)CCCC)c(OC)cc1O2,3,87*,-29,-100,-35,88*,61*
CC1=NN(c2ccccc2)C(=O)C1/C=C1\NC(=S)NC1=O (centres undefined),1,55*,-3,5,6,72*,36*
O=C1C(=Cc2cn(-c3ccccc3)nc2-c2ccc(OCc3ccc(Cl)cc3)cc2)SC(=S)N1CCS(=O)(=O)O,2,68*,.,-84,-65,58*,43*
COc1cc(OC)c(OC)cc1/C=N/NC(=S)NCCN1CCOCC1,0,-3,-4,3,15,.,.
CC(c1ccccc1)N1C(=O)c2ccc(C(=O)Nc3ccccc3C(=O)O)cc2C1=O (centres undefined),-7,81*,-43,-44,-35,87*,70*
Cc1nn(-c2ccccc2)c2c1C(c1ccncc1)C(C#N)=C(N)O2 (centres undefined),6,3,4,11,8,.,.
CC1(C)CC(=O)C(C=Nc2ccc(O)cc2)=C(O)C1,8,-2,2,26,-6,.,.
C=CCN1C(=O)C(CC(=O)O)SC1=Nc1ccc(N=Nc2ccccc2)cc1 (centres undefined),-3,55*,-5,3,10,37*,8.8*
O=C(O)CN1C(=O)/C(=C\c2cccc(OCc3ccc(Cl)cc3)c2)SC1=S,5,78*,-49,-25,-7,91*,64*
COc1ccc(CN2C[C@]3(C=C(C)Cn4c(=O)n(-c5ccccc5)c(=O)n43)N=C2NC(=O)c2ccccc2)c(OC)c1,.,42*,.,0,2,43*,18*
COc1ccccc1NS(=O)(=O)c1cc([N+](=O)[O-])ccc1N/N=C/c1c[nH]c2ccccc12,-6,74*,10,9,6,71*,36*
